Bioassay records deposited in PubChem BioAssay by The Scripps Research Institute Molecular Screening Center.
SIAE inh = human SIAE inhibitors, primary screen, biochemical, fluorescence polarization, FP-Rh probe, 1536-well HTS; SIAE FP-Rh probe binding; inhibition, % at 9.66 µM; 0.69% of 370,000 active; AID 1053197, 2014;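 active = inhibition above a cutoff: mean of compounds within the control limits plus 3 SD of those, cut at about 17% in these data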
Target sequence (Q9HAT2 whole entry, looked up): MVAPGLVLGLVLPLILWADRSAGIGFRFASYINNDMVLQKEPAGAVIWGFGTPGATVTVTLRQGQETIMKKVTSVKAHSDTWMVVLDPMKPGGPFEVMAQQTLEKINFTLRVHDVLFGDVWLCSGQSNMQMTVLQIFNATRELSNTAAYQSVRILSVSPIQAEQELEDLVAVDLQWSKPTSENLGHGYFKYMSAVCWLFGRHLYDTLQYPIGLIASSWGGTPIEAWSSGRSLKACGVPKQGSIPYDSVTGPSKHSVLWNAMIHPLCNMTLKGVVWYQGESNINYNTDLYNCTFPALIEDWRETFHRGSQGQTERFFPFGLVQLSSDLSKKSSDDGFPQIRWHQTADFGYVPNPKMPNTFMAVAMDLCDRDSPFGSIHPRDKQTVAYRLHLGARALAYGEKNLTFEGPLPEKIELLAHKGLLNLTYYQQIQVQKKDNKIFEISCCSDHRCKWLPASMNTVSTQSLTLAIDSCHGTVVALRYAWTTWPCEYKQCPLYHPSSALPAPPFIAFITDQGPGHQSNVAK
PRMT1 inh = PRMT1 methyltransferase inhibitors, primary screen, biochemical, fluorescence polarization; Protein arginine N-methyltransferase 1 (Homo sapiens), Q99873; recombinant PRMT1, activity-based probe fluorescence polarization; inhibition, % at 2.79 µM; 1.3% of 370,000 active; AID 652257, 2013;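 active = inhibition above about 21% made by adding two undisclosed values, limit read from the data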
PAD4 FP inh = human PAD4 inhibitors, primary screen, biochemical, fluorescence polarization, 1536-well format; recombinant PAD4, RCA probe fluorescence polarization; 0.41% of 330,000 active; inhibition, % at 6.36 µM; AID 485272, 2010;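 active = percent inhibition above a cutoff equal to the mean of all tested compounds plus 3 SD, cut at about 15% in these data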
GSTO1 counter = inhibitors of recombinant GSTO1, primary screen, counter-screen for RBBP9 inhibitor project, biochemical, fluorescence polarization | Glutathione S-transferase omega-1 (Homo sapiens), P78417 | activity-based probe fluorescence polarization | inhibition, % at 5.96 µM | 1.1% of 300,000 active | AID 1974, 2009;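 active = inhibition above the campaign mean inhibition plus 3 SD, cut at about 35% in these data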
RBBP9 inh = human RBBP9 inhibitors, primary screen, biochemical, fluorescence polarization, FP-Rh probe, HTS | Serine hydrolase RBBP9 (Homo sapiens), O75884 | inhibition, % at 7.94 µM | 0.2% of 220,000 active | recombinant RBBP9;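 active = inhibition above the campaign mean of all tested compounds plus 3 SD, cut at about 14% in these data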
Target sequence (O75884 whole entry, looked up): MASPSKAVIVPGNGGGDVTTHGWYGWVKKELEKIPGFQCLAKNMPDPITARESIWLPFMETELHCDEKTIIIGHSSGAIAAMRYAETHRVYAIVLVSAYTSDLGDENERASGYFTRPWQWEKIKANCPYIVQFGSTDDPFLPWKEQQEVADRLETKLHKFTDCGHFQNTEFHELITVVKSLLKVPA
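Measured by – fluorescence polarization · Test system – RBBP9 protein · Input – 2.5 µM RBBP9 dispensing solution, before mixing · Measure – percent inhibition from mP, scaled between DMSO and no-protein wells · Benchmarks – DMSO-treated enzyme wells and wells lacking RBBP9 · Times – preincubation 30 min plus labeling 45 min at 25 °C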
GSTO1 confirm = GSTO1 inhibitor hit confirmation, counter-screen for RBBP9 inhibitor project, biochemical, fluorescence polarization, triplicate | shares compounds with GSTO1 counter | recombinant GSTO1, probe fluorescence polarization | inhibition, % at 5.96 µM | 54% of 2,400 active;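 active = inhibition above the primary screen's cutoff, its mean inhibition plus 3 SD, cut at about 35% in these data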;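 also: loss of polarization as inhibitors block binding of rhodamine sulfonate ester activity probe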
PAD4 confirm = human PAD4 inhibitors, confirmation, biochemical, fluorescence polarization; shares compounds with PAD4 FP inh; recombinant PAD4, RCA probe fluorescence polarization; inhibition, % at 6.36 µM; 28% of 1,200 active; AID 488796, 2010;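 active = mean inhibition across replicates above the hit cutoff set by the earlier primary screen, cut at about 15% in these data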;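 also: inhibitors block active-site labeling by the probe so polarization falls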
PRMT1 inh conf = PRMT1 methyltransferase inhibitors, confirmation, biochemical, fluorescence polarization, triplicate | recombinant His-PRMT1, activity-based probe fluorescence polarization | shares compounds with PRMT1 inh | inhibition, % at 2.79 µM | 42% of 3,300 active | AID 687036, 2013;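 active = mean inhibition across replicates above the hit cutoff derived for the earlier primary screen, cut at about 22% in these data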
Of the large screens only hits and unclear results are named; the others gave an inactive call (follow-up assays come after a bar, where shown); ! = not active in a repeat. This is a sample that favours compounds with a hit; in the whole collection about 2.7% have one here.

Cc1[nH][nH]c(=O)c1C(c1c(C)[nH][nH]c1=O)c1cn(Cc2ccc(F)cc2)c2ccccc12	PAD4 FP inh 24, GSTO1 counter 56 (no result: SIAE inh, PRMT1 inh) | GSTO1 confirm inactive | PAD4 confirm inactive
O=C1C(Cl)=C(N2CCN(c3ccccc3[N+](=O)[O-])CC2)C(=O)c2ccccc21	PAD4 FP inh 28.9, GSTO1 counter 82.2 | GSTO1 confirm 87.8 | PAD4 confirm inactive
COc1ccc(NC(=O)Nc2ccc(F)cc2F)cc1	none
CCCC(=O)N(CCN1CCOCC1)c1nc2c(OC)ccc(OC)c2s1	none (no result: RBBP9 inh)
Cn1ccnc1SCC(=O)c1ccc2ccccc2c1	none
O=c1cc(-c2ccccc2)[nH][nH]1	PAD4 FP inh 35, GSTO1 counter 38 | GSTO1 confirm inactive | PAD4 confirm inactive
CNC(=S)N(C)c1ccccc1	none
CCc1cc(SC#N)cc(C)c1NC(=O)CCl	PRMT1 inh 30.7, PAD4 FP inh 20.6, GSTO1 counter 72.4 | GSTO1 confirm 74.5 | PAD4 confirm inactive
COc1ccc(C(=O)c2c(C(F)(F)F)oc3c2C(=O)c2ccccc2C3=O)cc1	PAD4 FP inh 30.3, GSTO1 counter 63.2 (no result: SIAE inh, PRMT1 inh) | GSTO1 confirm 65.7 | PAD4 confirm 22.1
CCCCCCOc1ccc(N2C(=O)CC(NCc3ccc(S(N)(=O)=O)cc3)C2=O)cc1 (centres undefined)	none
Cc1ccc2[nH]c(=O)c(CN(Cc3cccnc3)Cc3nnnn3CC3CCCO3)cc2c1 (centres undefined)	none
COC(=O)CCC(=O)OC1(C)C(=O)C=C2C=C(C3CC3)N(C3CC3)C=C2C1=O (centres undefined)	PAD4 FP inh 25.4, GSTO1 counter 51.8 (no result: RBBP9 inh) | GSTO1 confirm inactive | PAD4 confirm inactive
O=C1NC(=S)N/C1=C\c1ccc(Oc2ccc(C(F)(F)F)cc2[N+](=O)[O-])c(Cl)c1	none
CCc1ccc(OCC(=O)N/N=C2\CC(=O)c3ccccc32)cc1	PAD4 FP inh 25, GSTO1 counter 61 (no result: SIAE inh, PRMT1 inh) | GSTO1 confirm inactive | PAD4 confirm inactive
O=c1cc(-c2ccc(F)cc2)[nH][nH]1	PAD4 FP inh 59, GSTO1 counter 41 | GSTO1 confirm inactive | PAD4 confirm inactive
COc1ccc(N=Nc2nc3cc(Br)c(Br)cc3n2C)c(OC)c1	PRMT1 inh 69.1, GSTO1 counter 40.2 | GSTO1 confirm inactive | PRMT1 inh conf 49.1
Cc1cccc(CCNCc2c(C(=O)O)c(C)n(-c3ccccc3)c2C)c1	none (no result: RBBP9 inh)
CCOC(=O)c1cc(-c2ccccc2)sc1NC(=S)Nc1cc(C)ccn1	none
O=C(CSc1ccc(Br)c2cccc(Cl)c12)Nc1ccc(S(=O)(=O)Nc2nccs2)cc1	none
COc1ccc(C2COc3cc(O)ccc3C2)c(OC)c1O (centres undefined)	none (no result: RBBP9 inh)
O=C(COC(=O)c1ccc([N+](=O)[O-])s1)Nc1ccccc1	PAD4 FP inh 33.4, GSTO1 counter 64.8 | GSTO1 confirm inactive | PAD4 confirm inactive
C[C@H](CO)N1C[C@H](C)[C@@H](CN(C)Cc2ccc(C(=O)O)cc2)Oc2c(NC(=O)Cc3ccccc3)cccc2C1=O	none (no result: GSTO1 counter, RBBP9 inh)
CC(=O)[C@]1(O)Cc2c(O)c3c(c(O)c2[C@@H](O[C@H]2C[C@H](N)[C@H](O)[C@H](C)O2)C1)C(=O)c1ccccc1C3=O	PAD4 FP inh 84.2, GSTO1 counter 67.0 (no result: SIAE inh, PRMT1 inh, RBBP9 inh) | GSTO1 confirm 59.1 | PAD4 confirm 89.4
COc1cc(/C=C2\S/C(=N/S(=O)(=O)c3ccccc3)NC2=O)c([N+](=O)[O-])cc1OC	PRMT1 inh 29.8, GSTO1 counter 38.1 | GSTO1 confirm inactive | PRMT1 inh conf inactive
O=c1[nH]cnc2ccc([N+](=O)[O-])cc12	none
CC(=O)Nc1ccc(/C=N\NC(=O)CNS(=O)(=O)c2ccc([N+](=O)[O-])cc2)cc1	none
CN1CCc2cc3c(c4c2[C@H]1[C@H](O)c1ccccc1-4)OCO3	PRMT1 inh 49.2, PAD4 FP inh 37.0, GSTO1 counter 68.7 | GSTO1 confirm inactive | PAD4 confirm 34.5
COc1ccccc1Cc1c(-c2ccc(F)cc2)nc2ccc(Br)cn12	none (no result: PAD4 FP inh, GSTO1 counter, RBBP9 inh)
CCOC(=O)NC1(NCc2ccccc2)Oc2ccccc2O1	PRMT1 inh 26.4, GSTO1 counter 60.7 | GSTO1 confirm inactive | PRMT1 inh conf inactive
COc1ccc(C(=O)CSc2nncn2C)cc1	none
CN1CCc2cccc3c2[C@H]1Cc1ccc(O)c(O)c1-3	SIAE inh 18.4!, PRMT1 inh 85.8, GSTO1 counter 88.6, RBBP9 inh 27.8 | GSTO1 confirm inactive | PRMT1 inh conf 38.2
Cc1nnc(NC(=O)CCCCCN2C(=O)C3C4C=CC(C4)C3C2=O)s1 (centres undefined)	none
Cc1cc(C)c(S(=O)(=O)/N=C2/C=C(Sc3ncn[nH]3)C(=O)c3ccccc32)cc1C	SIAE inh 19.9, PRMT1 inh 81.3, PAD4 FP inh 29.9, GSTO1 counter 84.4 | GSTO1 confirm 86.7 | PAD4 confirm inactive
COc1ccc(S(=O)(=O)NCCNC(=O)N2CCOCC2)cc1	none (no result: RBBP9 inh)
COc1cccc2c1C(=O)c1c(O)c3c(c(O)c1C2=O)C[C@@](O)(C(=O)CO)C[C@@H]3O[C@H]1C[C@H](N)[C@@H](O)[C@H](C)O1	PAD4 FP inh 56.2, GSTO1 counter 44.3 (no result: SIAE inh, PRMT1 inh, RBBP9 inh) | GSTO1 confirm inactive | PAD4 confirm 64.4
CCOC(=O)c1sc(N(Cc2ccccc2)C(=O)COC(=O)c2ccccc2O)nc1C	none
C=CCn1c(NS(=O)(=O)c2ccccc2)c(S(=O)(=O)c2ccc(C)cc2)c2nc3ccccc3nc21	PAD4 FP inh 76, GSTO1 counter 101 | GSTO1 confirm 88 | PAD4 confirm inactive
Cc1ccc(NCc2nnc(SCC(=O)O)n2-c2ccc(C)cc2)cc1	none
